ChEMBL document CHEMBL4689842, “EUbOPEN Chemogenomics Library wave 1” (2021)

System: Fibroblast
Test: Multiplex assay against human fibroblast
Type: toxicity, cell-based
Outline: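 Cells stained live at seeding with Hoechst33342, BioTracker Green Microtubule Cytoskeleton Dye, MitoTracker Red and Annexin V Alexa Fluor 680 were imaged on a CQ1 microscope at 37°C and 5% CO2 after compound addition. Their classification by CellPathfinder machine-learning gating ran from Hoechst high-intensity objects versus normal cells, to healthy, pyknosed or fragmented nuclei among normal cells, to mitotic or apoptotic among pyknosed cells. Tubulin, mitochondrial-mass and membrane-permeability phenotypes are per cents of healthy-nucleus cells.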

[1] = 12 h, 1 µM, compound concentration 1 uM, replicate 1
[2] = 12 h, 1 µM, compound concentration 1 uM, replicate 2
[3] = 12 h, 10 µM, compound concentration 10 uM, replicate 1
[4] = 12 h, 10 µM, compound concentration 10 uM, replicate 2
[5] = 24 h, 1 µM, compound concentration 1 uM, replicate 1
[6] = 24 h, 1 µM, compound concentration 1 uM, replicate 2
[7] = 24 h, 10 µM, compound concentration 10 uM, replicate 1
[8] = 24 h, 10 µM, compound concentration 10 uM, replicate 2
[9] = 48 h, 1 µM, compound concentration 1 uM, replicate 1
[10] = 48 h, 1 µM, compound concentration 1 uM, replicate 2
[11] = 48 h, 10 µM, compound concentration 10 uM, replicate 1
[12] = 48 h, 10 µM, compound concentration 10 uM, replicate 2

CCCn1c(=O)c2[nH]c(-c3cnn(Cc4cccc(C(F)(F)F)c4)c3)nc2n(CC)c1=O [GS 6201]
Population Apoptotic (%) [1]: 51%
Population Fragmented Nuclei (%) [1]: 26%
Population Healthy Nuclei (%) [1]: 32%
Population Hoechst High Intensity Objects (%) [1]: 11%
Population Membrane Permeable-Phenotype (%) [1]: 33%
Population Mitochondria Different-Phenotype (%) [1]: 14%
Population Mitotic Cells (%) [1]: 48%
Population Normal (%) [1]: 88%
Population Pyknosed Nuclei (%) [1]: 41%
Population Tubulin-Different-Phenotype (%) [1]: 59%
Total Cell Count [1]: 95
Population Apoptotic (%) [2]: 42%
Population Fragmented Nuclei (%) [2]: 4%
Population Healthy Nuclei (%) [2]: 88%
Population Hoechst High Intensity Objects (%) [2]: 2%
Population Membrane Permeable-Phenotype (%) [2]: 8%
Population Mitochondria Different-Phenotype (%) [2]: 9%
Population Mitotic Cells (%) [2]: 57%
Population Normal (%) [2]: 97%
Population Pyknosed Nuclei (%) [2]: 7%
Population Tubulin-Different-Phenotype (%) [2]: 28%
Total Cell Count [2]: 75
Population Apoptotic (%) [3]: 76%
Population Fragmented Nuclei (%) [3]: 48%
Population Healthy Nuclei (%) [3]: 18%
Population Hoechst High Intensity Objects (%) [3]: 31%
Population Membrane Permeable-Phenotype (%) [3]: 25%
Population Mitochondria Different-Phenotype (%) [3]: 17%
Population Mitotic Cells (%) [3]: 24%
Population Normal (%) [3]: 68%
Population Pyknosed Nuclei (%) [3]: 33%
Population Tubulin-Different-Phenotype (%) [3]: 46%
Total Cell Count [3]: 221
Population Apoptotic (%) [4]: 50%
Population Fragmented Nuclei (%) [4]: 17%
Population Healthy Nuclei (%) [4]: 77%
Population Hoechst High Intensity Objects (%) [4]: 5%
Population Membrane Permeable-Phenotype (%) [4]: 3%
Population Mitochondria Different-Phenotype (%) [4]: 20%
Population Mitotic Cells (%) [4]: 50%
Population Normal (%) [4]: 94%
Population Pyknosed Nuclei (%) [4]: 4%
Population Tubulin-Different-Phenotype (%) [4]: 10%
Total Cell Count [4]: 98
Population Apoptotic (%) [5]: 70%
Population Fragmented Nuclei (%) [5]: 21%
Population Healthy Nuclei (%) [5]: 42%
Population Hoechst High Intensity Objects (%) [5]: 20%
Population Membrane Permeable-Phenotype (%) [5]: 32%
Population Mitochondria Different-Phenotype (%) [5]: 10%
Population Mitotic Cells (%) [5]: 29%
Population Normal (%) [5]: 79%
Population Pyknosed Nuclei (%) [5]: 36%
Population Tubulin-Different-Phenotype (%) [5]: 82%
Total Cell Count [5]: 83
Population Apoptotic (%) [6]: 50%
Population Fragmented Nuclei (%) [6]: 5%
Population Healthy Nuclei (%) [6]: 90%
Population Hoechst High Intensity Objects (%) [6]: 4%
Population Membrane Permeable-Phenotype (%) [6]: 2%
Population Mitotic Cells (%) [6]: 50%
Population Normal (%) [6]: 95%
Population Pyknosed Nuclei (%) [6]: 4%
Population Tubulin-Different-Phenotype (%) [6]: 30%
Total Cell Count [6]: 81
Population Apoptotic (%) [7]: 87%
Population Fragmented Nuclei (%) [7]: 51%
Population Healthy Nuclei (%) [7]: 24%
Population Hoechst High Intensity Objects (%) [7]: 26%
Population Membrane Permeable-Phenotype (%) [7]: 29%
Population Mitochondria Different-Phenotype (%) [7]: 12%
Population Mitotic Cells (%) [7]: 12%
Population Normal (%) [7]: 73%
Population Pyknosed Nuclei (%) [7]: 23%
Population Tubulin-Different-Phenotype (%) [7]: 56%
Total Cell Count [7]: 224
Population Apoptotic (%) [8]: 50%
Population Fragmented Nuclei (%) [8]: 17%
Population Healthy Nuclei (%) [8]: 72%
Population Hoechst High Intensity Objects (%) [8]: 3%
Population Membrane Permeable-Phenotype (%) [8]: 5%
Population Mitochondria Different-Phenotype (%) [8]: 11%
Population Mitotic Cells (%) [8]: 50%
Population Normal (%) [8]: 96%
Population Pyknosed Nuclei (%) [8]: 10%
Population Tubulin-Different-Phenotype (%) [8]: 9%
Total Cell Count [8]: 139
Population Apoptotic (%) [9]: 69%
Population Fragmented Nuclei (%) [9]: 38%
Population Healthy Nuclei (%) [9]: 41%
Population Hoechst High Intensity Objects (%) [9]: 20%
Population Membrane Permeable-Phenotype (%) [9]: 25%
Population Mitochondria Different-Phenotype (%) [9]: 17%
Population Mitotic Cells (%) [9]: 30%
Population Normal (%) [9]: 79%
Population Pyknosed Nuclei (%) [9]: 19%
Population Tubulin-Different-Phenotype (%) [9]: 67%
Total Cell Count [9]: 84
Population Apoptotic (%) [10]: 100%
Population Fragmented Nuclei (%) [10]: 20%
Population Healthy Nuclei (%) [10]: 76%
Population Hoechst High Intensity Objects (%) [10]: 11%
Population Membrane Permeable-Phenotype (%) [10]: 13%
Population Mitochondria Different-Phenotype (%) [10]: 5%
Population Mitotic Cells (%) [10]: 0%
Population Normal (%) [10]: 89%
Population Pyknosed Nuclei (%) [10]: 3%
Population Tubulin-Different-Phenotype (%) [10]: 35%
Total Cell Count [10]: 100
Population Apoptotic (%) [11]: 84%
Population Fragmented Nuclei (%) [11]: 61%
Population Healthy Nuclei (%) [11]: 26%
Population Hoechst High Intensity Objects (%) [11]: 31%
Population Membrane Permeable-Phenotype (%) [11]: 41%
Population Mitochondria Different-Phenotype (%) [11]: 4%
Population Mitotic Cells (%) [11]: 15%
Population Normal (%) [11]: 68%
Population Pyknosed Nuclei (%) [11]: 11%
Population Tubulin-Different-Phenotype (%) [11]: 48%
Total Cell Count [11]: 234
Population Apoptotic (%) [12]: 0%
Population Fragmented Nuclei (%) [12]: 28%
Population Healthy Nuclei (%) [12]: 67%
Population Hoechst High Intensity Objects (%) [12]: 11%
Population Membrane Permeable-Phenotype (%) [12]: 12%
Population Mitochondria Different-Phenotype (%) [12]: 1%
Population Mitotic Cells (%) [12]: 100%
Population Normal (%) [12]: 88%
Population Pyknosed Nuclei (%) [12]: 4%
Population Tubulin-Different-Phenotype (%) [12]: 63%
Total Cell Count [12]: 109
